An excerpt weighted towards active compounds, which were near 2.7% of everything screened.
CFTR F508del cor = correctors of CFTR F508del function in bronchial epithelial cells; CFBE cells, YFP halide quenching; stimulated with forskolin plus potentiator P3; % fluorescence drop versus neutral controls; activity (quench increase), % at 7.58 µM; 350,000 tested, 0.36% active; AID 720511;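 active means mean added fluorescence quench of at least 8% versus neutral control, with both replicates also reaching 8%; inconclusive means only one of the mean or replicate conditions met; inactive means mean below 8% and not both replicates reaching 8%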;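 further: cells transiently co-express mutant CFTR-F508del with the halide-sensitive YFP; corrector assay measuring rescue of mutant channel to the surface after 24 h compound exposure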
E-selectin induc = induces E-selectin expression in human endothelial cells | P16581 | HUVEC E-selectin immunofluorescence imaging; normalized: neutral wells 0, TNF-alpha wells 100 | activation, % at 7.58 µM | 260,000 tested, 0.37% active | AID 686992;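 active means mean E-selectin-positive cell signal at least 10% of the positive control, reached in at least 60% of replicates, without over 20% cell loss; inconclusive means no rule given, readout overlaps actives, possibly toxicity-flagged; inactive means the rest, including those meeting only one limit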
Target sequence (P16581 whole entry, looked up): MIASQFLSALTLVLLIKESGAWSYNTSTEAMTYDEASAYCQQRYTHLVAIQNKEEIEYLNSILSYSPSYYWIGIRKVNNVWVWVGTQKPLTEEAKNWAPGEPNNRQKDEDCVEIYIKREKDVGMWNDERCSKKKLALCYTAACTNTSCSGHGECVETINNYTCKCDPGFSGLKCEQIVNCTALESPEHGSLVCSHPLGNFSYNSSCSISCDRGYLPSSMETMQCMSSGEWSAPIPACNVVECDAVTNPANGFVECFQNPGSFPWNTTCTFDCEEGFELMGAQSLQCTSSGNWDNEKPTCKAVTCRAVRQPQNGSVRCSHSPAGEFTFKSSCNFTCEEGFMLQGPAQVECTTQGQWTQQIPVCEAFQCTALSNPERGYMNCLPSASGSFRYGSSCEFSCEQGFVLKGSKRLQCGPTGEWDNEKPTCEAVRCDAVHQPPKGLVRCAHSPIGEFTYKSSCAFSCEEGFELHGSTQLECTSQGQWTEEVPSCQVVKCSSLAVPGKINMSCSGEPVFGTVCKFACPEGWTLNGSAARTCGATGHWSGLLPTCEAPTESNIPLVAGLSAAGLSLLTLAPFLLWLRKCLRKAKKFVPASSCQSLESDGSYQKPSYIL
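Test system: HUVEC; input: 3,000 HUVEC/well; measured by: immunofluorescence imaging; read-out: % PE-positive cells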
S100A4 MyoIIA = inhibitors of human S100A4 binding to myosin IIA peptide | S100A4/TAMRA-MyoIIA peptide fluorescence polarization | 360,000 tested, 0.14% active | inhibition, % at 10.7 µM | AID 652163 | P26447;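 active means mean inhibition of at least 70% across replicates, with every replicate also reaching that level; inconclusive means mean inhibition reaches 70% but some replicates fall short; inactive means mean inhibition below 70%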
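Test system: S100A4 monomer protein. Medium: HEPES buffer with Ca2+, pH 7.2. Reagent: fluorescent myosin IIA peptide, 5 nM. Compound dosing: single-point compound testing. Timing: 5 min between mix addition and reading. Benchmarks: DMSO neutral and TFP positive wells.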
Env fusion inh = blocks HIV Env-driven cell-cell fusion; 360,000 tested, 1.1% active; AID 651610; inhibition, % at 12.3 µM; HeLa-JRFL Env/CEM21 cell fusion, luciferase;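 active means mean replicate inhibition score of at least 50 and every replicate individually at or above 50; inconclusive means only one of the two criteria met; inactive means mean below 50 and not all replicates reaching 50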;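 further: 0% = plate neutral controls and 100% = maraviroc near 300 nM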
FGF22 binding = shifts melting point of recombinant human FGF22; Q9HCT0; recombinant FGF22 thermal shift, SYPRO orange fluorescence; percent of sucrose octasulfate shift, DMSO zero; 340,000 tested, 1.5% active; AID 651658; activity (Tm shift, normalised), % at 9.99 µM;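 active means mean Tm shift, scaled 0 neutral to 100 positive control, at about 1.3% or above, every replicate too, limit read from the data; inconclusive means no clear call, values can overlap the other calls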
Numbers without * were called inactive; [ ] = another dose, or the depositor's remark.

For O=[N+]([O-])c1cccc(-c2nc3ccc([N+](=O)[O-])cc3[nH]2)c1 the results were CFTR F508del cor 8, E-selectin induc 2, S100A4 MyoIIA 4, Env fusion inh -37 and FGF22 binding 1.
For Cn1c(=O)c2c(ncn2Cc2cccc(Cl)c2)n(C)c1=O the results were Env fusion inh -1.
`O=C(C[C@H]1C[C@H]2c3cc(NC(=O)c4cccnc4)ccc3O[C@H]2[C@H](CO)O1)NCC(F)(F)F` gave CFTR F508del cor -3, E-selectin induc 0, S100A4 MyoIIA 4, Env fusion inh -7[16.7 µM] and FGF22 binding 0.
`CC(C)NC(=O)Nc1cccc2c1O[C@@H](CN(C)Cc1ccccc1)[C@@H](C)CN([C@@H](C)CO)C2=O` gave CFTR F508del cor 0, E-selectin induc 0, S100A4 MyoIIA 9, Env fusion inh 3[16.7 µM] and FGF22 binding 0.
O=C(CCS(=O)(=O)c1ccccc1)Nc1ccc(S(=O)(=O)Nc2nccs2)cc1 was read as CFTR F508del cor 5, E-selectin induc 0, S100A4 MyoIIA 0, Env fusion inh -24 and FGF22 binding 43*.
Screening NC(N)=NN=C(c1ccc(F)cc1)c1ccc(C(F)(F)F)cc1 returned CFTR F508del cor 13*, E-selectin induc 0, S100A4 MyoIIA 2, Env fusion inh -274 and FGF22 binding 0.
For CCCNC(=O)C[C@H]1CC[C@H]2[C@H](COc3ccc(NC(=O)c4cc(F)cc(F)c4)cc3C(=O)N2C)O1 the results were CFTR F508del cor 2, E-selectin induc 0, Env fusion inh 6[16.7 µM] and FGF22 binding 0.
C=C[C@@H]1c2ccccc2N(S(=O)(=O)c2ccc(C)cc2)[C@H](c2ccccc2C(F)(F)F)C1(C#N)C#N was read as CFTR F508del cor 1, E-selectin induc 0, S100A4 MyoIIA 1, Env fusion inh inconclusive and FGF22 binding 0.
CC1=Nc2cc(C(=O)NCCCN3CCN(C)CC3)ccc2Sc2ccc(C)cc21 was read as CFTR F508del cor -1, S100A4 MyoIIA -8, Env fusion inh 9 and FGF22 binding 0.
For CC(=O)N1c2ccc(S(=O)(=O)N3CCCC(C(=O)Nc4ccc(C)cc4)C3)cc2CC1C (configuration not stated) the results were CFTR F508del cor 4, E-selectin induc 0, S100A4 MyoIIA 12, Env fusion inh inconclusive and FGF22 binding 0.
For CN(CC(=O)O)S(=O)(=O)c1ccc2c(c1)n(C)c(=O)c(=O)n2C the results were CFTR F508del cor -4, E-selectin induc 0, S100A4 MyoIIA 0, Env fusion inh -3 and FGF22 binding 44*.
For CCOC(=O)C1(C)/C(=N/Nc2ccccc2OC)C(=O)C(=O)N1c1ccccc1 (configuration not stated) the results were CFTR F508del cor -1, E-selectin induc 3, S100A4 MyoIIA -5, Env fusion inh -8 and FGF22 binding 43*.
Cc1ccccc1N(CC(=O)NC1CCCCC1)C(=O)CNC(=O)c1cccs1 was read as CFTR F508del cor 2, E-selectin induc 45*, S100A4 MyoIIA 2, Env fusion inh 11 and FGF22 binding 0.
For COc1ccc(S(=O)(=O)Cc2ccc(C(=O)N3CCN(c4cccc(C)c4)C(C)C3)o2)cc1 (configuration not stated) the results were CFTR F508del cor 9.3*, S100A4 MyoIIA 0, Env fusion inh 21 and FGF22 binding -1.
Screening C[C@@H]1CN([C@H](C)CO)C(=O)c2cc(NC(=O)Cc3ccccc3)ccc2O[C@@H](C)CCCCO[C@@H]1CN(C)Cc1ccc(C(F)(F)F)cc1 returned CFTR F508del cor 1, E-selectin induc 0, Env fusion inh 65*[16.7 µM] and FGF22 binding 1.
`CC[N+]1=C(C)C(C)(C)c2cc(C)ccc21` gave CFTR F508del cor -19, E-selectin induc 169*, S100A4 MyoIIA 182*, Env fusion inh 26 and FGF22 binding 42.
CCOC(=O)CSc1nc(Cc2ccccc2)nc2ccccc12 was read as CFTR F508del cor -2, E-selectin induc -1, S100A4 MyoIIA -9, Env fusion inh 56* and FGF22 binding 0.
`Cc1nc(C(F)(F)F)c(C(=O)N/N=C(\N)c2cccnc2)s1` gave CFTR F508del cor 1, S100A4 MyoIIA -44, Env fusion inh -5 and FGF22 binding 43*.
For Cc1ccc2c(c1)nnn2C1CCN(S(=O)(=O)c2ccc(C(=O)N3C(C)CCCC3C)cc2)CC1 (configuration not stated) the results were Env fusion inh 67*.
For CCOCCCNC(=O)/C(C#N)=C/c1cc(C)c(O)c(C)c1 the results were CFTR F508del cor 3, E-selectin induc 4, S100A4 MyoIIA -6, Env fusion inh -56 and FGF22 binding 43*.
Screening CC(C)C#Cc1ccc2c(c1)O[C@H](CN(C)S(C)(=O)=O)[C@@H](C)CN([C@H](C)CO)S2(=O)=O returned CFTR F508del cor -1, E-selectin induc 2, S100A4 MyoIIA -9, Env fusion inh 5[16.7 µM] and FGF22 binding 0.
C[C@@H]1CN([C@H](C)CO)C(=O)c2cc(NC(=O)CCC(F)(F)F)ccc2O[C@@H]1CN(C)S(=O)(=O)c1ccc(F)cc1 was read as CFTR F508del cor -6, E-selectin induc 0, S100A4 MyoIIA 9, Env fusion inh 30[16.7 µM] and FGF22 binding 0.
OC(CCN1CCC2(CC1)OCCO2)C(F)(F)F (configuration not stated) was read as CFTR F508del cor -2, S100A4 MyoIIA 0, Env fusion inh 15 and FGF22 binding 43*.
Screening CC1CCC(C(C)C)C(OC(=O)C[n+]2cccc(C(N)=O)c2)C1 (configuration not stated) returned Env fusion inh -9.
CCN1/C(=C/C(C)=C/c2sc3ccccc3[n+]2CC)Sc2ccccc21 was read as CFTR F508del cor -13, E-selectin induc 155*, S100A4 MyoIIA active, Env fusion inh -13 and FGF22 binding 0.
CN(C)CCCNc1ncnc2scc(-c3ccccc3)c12 was read as CFTR F508del cor 1, E-selectin induc 3, S100A4 MyoIIA 2, Env fusion inh -2 and FGF22 binding 0.
For COc1ccc(CNC(=O)c2c(C)oc3c2C(=O)c2ccccc2C3=O)cc1 the results were CFTR F508del cor 12*, E-selectin induc 0, S100A4 MyoIIA -4, Env fusion inh 64* and FGF22 binding 0.
For O=C(Cn1cc(COc2c(Br)cc(F)cc2Br)nn1)c1ccc(O)cc1 the results were CFTR F508del cor 0, E-selectin induc 0, S100A4 MyoIIA 1, Env fusion inh -35 and FGF22 binding 0.

Assay outcomes as filed in PubChem.
